Data from ChEMBL document CHEMBL3286381 (J Med Chem, 2014).
Activity calls are given as the source filed them. The rule behind the calls is not given here.

What was measured:
[1] = biological target: T1, Ectonucleotide pyrophosphatase/phosphodiesterase family member 1 (Homo sapiens) (UniProt P22413); assay: Inhibition of human NPP1 using ATP as substrate at 100 uM after 20 mins by reversed-phase HPLC analysis
T1 sequence (whole entry): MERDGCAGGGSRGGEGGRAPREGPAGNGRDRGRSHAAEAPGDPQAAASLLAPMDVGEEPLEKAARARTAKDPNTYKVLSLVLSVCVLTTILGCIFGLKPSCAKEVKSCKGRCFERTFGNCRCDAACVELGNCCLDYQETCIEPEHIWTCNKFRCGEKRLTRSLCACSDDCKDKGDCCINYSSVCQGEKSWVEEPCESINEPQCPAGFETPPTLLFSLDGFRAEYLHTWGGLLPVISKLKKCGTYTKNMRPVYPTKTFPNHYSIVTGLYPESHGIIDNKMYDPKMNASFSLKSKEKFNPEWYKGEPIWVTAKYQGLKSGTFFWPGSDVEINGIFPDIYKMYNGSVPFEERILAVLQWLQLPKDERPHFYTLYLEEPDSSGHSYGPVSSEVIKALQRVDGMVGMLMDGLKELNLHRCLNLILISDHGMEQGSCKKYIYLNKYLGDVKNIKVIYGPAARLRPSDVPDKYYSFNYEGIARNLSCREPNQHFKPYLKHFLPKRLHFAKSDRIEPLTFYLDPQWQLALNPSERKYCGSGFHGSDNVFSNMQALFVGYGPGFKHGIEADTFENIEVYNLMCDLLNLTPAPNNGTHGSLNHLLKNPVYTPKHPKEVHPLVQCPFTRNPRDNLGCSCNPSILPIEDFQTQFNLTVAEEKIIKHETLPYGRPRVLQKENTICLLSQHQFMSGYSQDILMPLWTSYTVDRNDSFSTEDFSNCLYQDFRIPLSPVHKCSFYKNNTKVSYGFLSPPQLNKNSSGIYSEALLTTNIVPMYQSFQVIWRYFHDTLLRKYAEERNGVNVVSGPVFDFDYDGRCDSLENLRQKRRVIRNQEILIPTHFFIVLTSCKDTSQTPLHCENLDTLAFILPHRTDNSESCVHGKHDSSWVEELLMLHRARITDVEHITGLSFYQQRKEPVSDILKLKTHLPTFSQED

[2] = biological target: T2, Alkaline phosphatase, tissue-nonspecific isozyme (Homo sapiens) (UniProt P05186); assay: Inhibition of TNAP (unknown origin) using ATP as substrate assessed as inorganic phosphate release at 100 uM after 15 mins relative to control
T2 sequence (whole entry): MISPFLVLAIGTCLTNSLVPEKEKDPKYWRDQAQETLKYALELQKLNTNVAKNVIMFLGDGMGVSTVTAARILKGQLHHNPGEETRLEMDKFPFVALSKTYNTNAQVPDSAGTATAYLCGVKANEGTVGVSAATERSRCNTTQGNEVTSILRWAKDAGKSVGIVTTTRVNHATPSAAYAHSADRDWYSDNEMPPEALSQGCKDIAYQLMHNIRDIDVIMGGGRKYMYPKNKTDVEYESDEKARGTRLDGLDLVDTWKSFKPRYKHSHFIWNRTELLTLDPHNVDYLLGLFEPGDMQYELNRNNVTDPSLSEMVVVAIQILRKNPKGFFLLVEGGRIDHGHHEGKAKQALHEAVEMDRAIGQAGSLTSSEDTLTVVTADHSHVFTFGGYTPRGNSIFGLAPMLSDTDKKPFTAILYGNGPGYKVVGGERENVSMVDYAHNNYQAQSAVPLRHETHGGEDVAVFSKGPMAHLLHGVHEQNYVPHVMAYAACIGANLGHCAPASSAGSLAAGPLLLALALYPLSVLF

[3] = biological target: P2Y purinoceptor 2 (Homo sapiens) (UniProt P41231); assay: Antagonist activity at human P2Y2 receptor expressed in human 1321N1 cells assessed as effect on UTP-induced effect; assay type: cell-based
[4] = biological target: P2Y purinoceptor 2 (Homo sapiens) (UniProt P41231); assay: Agonist activity at human P2Y2 receptor expressed in human 1321N1 cells assessed as increase of intracellular calcium level at 100 uM after 30 mins using fura-2 AM by fluorescence assay; assay type: functional, cell-based
P2Y purinoceptor 11 = biological target: T3, P2Y purinoceptor 11 (Homo sapiens, UniProt Q96G91); assay: Agonist activity at human P2Y11 receptor expressed in human 1321N1 cells assessed as increase of intracellular calcium level after 30 mins using fura-2 AM by fluorescence assay; assay type: functional, cell-based
T3 sequence (Q96G91 whole entry): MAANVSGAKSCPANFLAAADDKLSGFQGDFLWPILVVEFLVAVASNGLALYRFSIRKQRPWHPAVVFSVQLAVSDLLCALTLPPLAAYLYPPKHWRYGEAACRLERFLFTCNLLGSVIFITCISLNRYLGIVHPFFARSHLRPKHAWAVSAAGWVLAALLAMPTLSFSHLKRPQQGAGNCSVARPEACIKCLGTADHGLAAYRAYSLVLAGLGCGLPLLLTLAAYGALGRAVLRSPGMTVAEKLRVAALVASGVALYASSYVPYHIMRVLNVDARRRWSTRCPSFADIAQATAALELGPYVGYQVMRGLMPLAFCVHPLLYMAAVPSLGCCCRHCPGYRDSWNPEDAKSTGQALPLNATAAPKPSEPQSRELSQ

[5] = biological target: T4, Ectonucleotide pyrophosphatase/phosphodiesterase family member 1 (Homo sapiens, UniProt P22413); assay: Mixed type inhibition of human NPP1 using pNP-TMP as substrate assessed as dissociation constant for enzyme-inhibitor-substrate complex after 20 mins by Dixon and Cornish-Bowden method
T4 sequence (P22413 whole entry): T1 sequence (whole entry)
Outline: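 Human NPP1 (COS-7 lysate) is tested with pNP-TMP hydrolysis at 37 °C in pH 8.5 Tris buffer, reading p-nitrophenol at […]. Substrate is 25, 50 and 100 μM, and inhibitor is 0, 25, 50 and 100 μM. Inhibition type, Ki and Ki′ (EIS complex dissociation constant) come from Dixon and Cornish–Bowden plots of three independent experiments.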

[6] = biological target: T5, P2Y purinoceptor 11 (Homo sapiens) (UniProt Q96G91); assay: Agonist activity at human P2Y11 receptor expressed in human 1321N1 cells assessed as increase of intracellular calcium level up to 10 uM after 30 mins using fura-2 AM by fluorescence assay; assay type: functional, cell-based
T5 sequence (whole entry): T3 sequence (Q96G91 whole entry)

P2Y purinoceptor 2 (Homo sapiens), sequence (P41231 whole entry): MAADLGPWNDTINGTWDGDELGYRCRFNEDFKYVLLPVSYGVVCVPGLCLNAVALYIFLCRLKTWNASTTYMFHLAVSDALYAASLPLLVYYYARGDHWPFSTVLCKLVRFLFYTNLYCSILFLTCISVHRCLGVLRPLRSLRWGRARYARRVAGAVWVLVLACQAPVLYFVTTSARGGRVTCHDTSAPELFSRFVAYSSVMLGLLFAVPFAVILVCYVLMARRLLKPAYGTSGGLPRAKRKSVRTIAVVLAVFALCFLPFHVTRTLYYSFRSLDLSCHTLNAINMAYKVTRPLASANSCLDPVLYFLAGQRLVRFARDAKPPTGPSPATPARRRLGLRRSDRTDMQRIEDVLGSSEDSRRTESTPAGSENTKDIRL

| SMILES | inhibition [1] | inhibition [2] [%] | inhibition [3] | Activity [4] | EC50 (P2Y purinoceptor 11) [µM] | Ki [5] [µM] | Activity [6] |
| --- | --- | --- | --- | --- | --- | --- | --- |
| Nc1ncnc2c1ncn2[C@@H]1O[C@H](COP(=O)(O)CP(=O)(O)OP(O)(O)=S)[C@@H](O)[C@H]1O | Active | 8 | inactive | inactive | – | – | – |
| Nc1ncnc2c1ncn2[C@@H]1O[C@H](CO[P@@](O)(=S)OP(=O)(O)C(Cl)(Cl)P(=O)(O)O)[C@@H](O)[C@H]1O | Active | – | – | – | – | – | – |
| Nc1ncnc2c1ncn2[C@@H]1O[C@H](CO[P@@](O)(=S)OP(=O)(O)CP(=O)(O)O)[C@@H](O)[C@H]1O | Active | – | – | – | 0.9 | – | – |
| Nc1ncnc2c1ncn2[C@@H]1O[C@H](CO[P@](O)(=S)OP(=O)(O)C(Cl)(Cl)P(=O)(O)O)[C@@H](O)[C@H]1O | Active | 17 | inactive | inactive | – | – | – |
| Nc1ncnc2c1ncn2[C@@H]1O[C@H](CO[P@](O)(=S)OP(=O)(O)CP(=O)(O)O)[C@@H](O)[C@H]1O | Active | – | – | – | – | 4.5 | inactive |
